Measurements: paper PMC3514448 (ACS chemical biology, 2012)
≈ marks a conversion by molar mass, not a printed value. Where two headings read alike, the source gives them in different places.

Experiments:
EcFtsZ = EcFtsZ (Escherichia coli, UniProt P0A9A6); assay type: biochemical; settings: for Inhibition of EcFtsZ GTPase activity with detergent: 0.01% Triton X-100; for Inhibition of EcFtsZ GTPase activity at increasing FtsZ concentrations: increasing protein concentration
BsFtsZ [1] = target: T1, BsFtsZ (Bacillus subtilis, UniProt P17865); test: Enzyme-coupled GTPase assay, BsFtsZ; assay type: biochemical; settings: for Inhibition of BsFtsZ GTPase activity with detergent: 0.01% Triton X-100; for Inhibition of BsFtsZ GTPase activity at increasing FtsZ concentrations: increasing protein concentration; for Inhibition of BsFtsZ GTPase activity: absence of Triton X-100
FtsZ [2] = test: Malachite green GTPase assay under approximate Merck viriditoxin conditions; assay type: biochemical; settings: up to 128 μM; 50 mM Tris, 34 mM KCl, 0.75 mM Mg(OAc)2, 2.5 mM CaCl2, 50 μg/mL DEAE-Dextran, 37 °C
[3] = Chemical stability on storage; assay type: physicochemical; settings: degrades if not stored free of solvent and at low temperature
FtsZ [4] = settings: cited from earlier work
tubulin = settings: berberine even at high concentration (100 μM); cited from earlier work
Dnm1 = target: T2, Dnm1 (Saccharomyces cerevisiae, UniProt P54861); test: GTPase activity of the eukaryotic GTPase Dnm1; assay type: biochemical
T2 sequence (P54861 1-757): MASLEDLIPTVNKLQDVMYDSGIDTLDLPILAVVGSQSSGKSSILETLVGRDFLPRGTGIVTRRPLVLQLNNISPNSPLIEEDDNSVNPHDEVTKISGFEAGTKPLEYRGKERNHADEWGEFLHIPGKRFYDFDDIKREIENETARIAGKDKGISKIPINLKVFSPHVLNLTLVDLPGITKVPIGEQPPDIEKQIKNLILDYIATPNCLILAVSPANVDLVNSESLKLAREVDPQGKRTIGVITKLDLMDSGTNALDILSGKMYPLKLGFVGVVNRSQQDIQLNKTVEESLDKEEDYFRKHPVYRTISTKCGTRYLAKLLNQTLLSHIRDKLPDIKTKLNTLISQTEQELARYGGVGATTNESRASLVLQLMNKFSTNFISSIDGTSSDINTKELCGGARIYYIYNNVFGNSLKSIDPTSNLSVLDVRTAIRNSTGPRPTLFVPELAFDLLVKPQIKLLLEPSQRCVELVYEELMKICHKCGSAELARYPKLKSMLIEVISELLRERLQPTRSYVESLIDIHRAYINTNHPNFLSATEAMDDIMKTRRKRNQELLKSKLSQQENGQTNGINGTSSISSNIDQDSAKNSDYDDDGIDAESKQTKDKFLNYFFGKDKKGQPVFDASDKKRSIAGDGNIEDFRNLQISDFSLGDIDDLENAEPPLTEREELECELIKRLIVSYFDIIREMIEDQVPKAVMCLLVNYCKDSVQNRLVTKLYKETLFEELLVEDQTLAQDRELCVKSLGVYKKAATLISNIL

BsFtsZ [5] = target: T1, BsFtsZ; test: Malachite green GTPase assay, BsFtsZ; assay type: biochemical; settings: concentrations up to 100 μM
SaFtsZ = SaFtsZ (Staphylococcus aureus, UniProt P0A031); test: GTPase assay, SaFtsZ; assay type: biochemical
In short: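 Recombinant S. aureus FtsZ (pET11a, E. coli C41(DE3), IPTG 30 °C 5 h) purified by ammonium sulfate and anion exchange; BCA concentration divided by 0.75. 10 μM FtsZ with inhibitor in DMSO, pH 6.5 MES/Mg(OAc)2/KOAc, preincubated 5 min, then GTP added. Coupled: PK/LDH, PEP, NADH, A340 over time at ~25 °C. Malachite green: 30 °C, EDTA-quenched time points, A630 against phosphate standards.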

B. subtilis strain 168 = test: Antimicrobial activity; assay type: cell-based, Bacillus subtilis
[6] = standard conditions, up to 200 μM

T1 sequence (P17865 whole entry): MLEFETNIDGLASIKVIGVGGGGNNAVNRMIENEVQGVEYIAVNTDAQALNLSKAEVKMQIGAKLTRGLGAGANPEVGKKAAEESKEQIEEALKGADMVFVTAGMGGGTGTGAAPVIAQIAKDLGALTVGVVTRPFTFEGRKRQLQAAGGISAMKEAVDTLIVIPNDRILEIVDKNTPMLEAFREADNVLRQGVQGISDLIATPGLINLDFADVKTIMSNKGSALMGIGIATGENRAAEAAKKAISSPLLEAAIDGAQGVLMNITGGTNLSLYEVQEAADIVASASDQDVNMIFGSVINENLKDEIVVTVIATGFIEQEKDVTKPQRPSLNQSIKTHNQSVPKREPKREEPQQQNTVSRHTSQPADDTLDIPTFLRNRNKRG
EcFtsZ, sequence (P0A9A6 whole entry): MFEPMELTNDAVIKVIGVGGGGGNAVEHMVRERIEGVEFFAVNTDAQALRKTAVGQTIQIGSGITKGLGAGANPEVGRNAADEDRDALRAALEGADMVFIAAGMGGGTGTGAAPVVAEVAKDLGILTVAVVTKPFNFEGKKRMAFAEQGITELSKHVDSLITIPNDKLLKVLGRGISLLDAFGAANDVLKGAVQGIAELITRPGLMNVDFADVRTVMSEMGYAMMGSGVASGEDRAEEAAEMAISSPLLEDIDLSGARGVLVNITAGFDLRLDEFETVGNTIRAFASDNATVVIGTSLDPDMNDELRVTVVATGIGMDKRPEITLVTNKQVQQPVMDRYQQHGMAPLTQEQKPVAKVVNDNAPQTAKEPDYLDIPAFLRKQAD
SaFtsZ, sequence (P0A031 whole entry): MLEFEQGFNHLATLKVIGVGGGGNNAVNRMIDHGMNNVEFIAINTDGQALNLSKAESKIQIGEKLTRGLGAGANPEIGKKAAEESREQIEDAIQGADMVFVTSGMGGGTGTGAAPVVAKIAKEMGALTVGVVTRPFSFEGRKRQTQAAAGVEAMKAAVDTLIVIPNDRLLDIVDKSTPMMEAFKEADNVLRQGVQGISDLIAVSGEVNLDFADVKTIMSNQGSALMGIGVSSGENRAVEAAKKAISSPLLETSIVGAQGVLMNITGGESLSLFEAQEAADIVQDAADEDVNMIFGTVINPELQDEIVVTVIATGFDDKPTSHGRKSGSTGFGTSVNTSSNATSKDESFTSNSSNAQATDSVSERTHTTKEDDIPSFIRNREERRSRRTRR

Question: For COC(=O)CC1Cc2cc3cc(OC)c(-c4c(OC)cc5cc6c(c(O)c5c4O)C(=O)OC(CC(=O)OC)C6)c(O)c3c(O)c2C(=O)O1 (stereo not shown) [Viriditoxin, viriditoxin], which “Inhibition of E. coli FtsZ” value (EcFtsZ; [6]) is on record?
Answer: Its value is “no inhibition”.

Question: And the “Inhibition of B. subtilis FtsZ” value (BsFtsZ [1]; [6])?
Answer: The value was “no inhibition”.

Question: What about the “Inhibition of FtsZ GTPase under Merck conditions” value (FtsZ [2]) of the same compound?
Answer: Its value is “no inhibition”.

Question: And the Chemical stability [3]?
Answer: Its Chemical stability is “chemically unstable”.

Question: What about the IC50 (FtsZ [4]; read-out: Reported IC50 (FtsZ)) of the same compound?
Answer: Its IC50 is 10 µM.

Question: For C[n+]1cc2c3c(ccc2c2ccc4cc5c(cc4c21)OCO5)OCO3 [sanguinarine], which “Inhibition of tubulin assembly” value (tubulin) is on record?
Answer: The value was “inhibit tubulin assembly”.

Question: With Zantrin Z3 as the compound, how does the “Inhibition of EcFtsZ GTPase activity with detergent” value (EcFtsZ) read?
Answer: The value was “maintained”.

Question: And the “Inhibition of EcFtsZ GTPase activity at increasing FtsZ concentrations” value (EcFtsZ)?
Answer: Its value is “maintained”.

Question: And the IC50 (EcFtsZ; read-out: IC50 for inhibition of EcFtsZ GTPase activity, no Triton X-100)?
Answer: The IC50 was 20 µM.

Question: And the “Inhibition of BsFtsZ GTPase activity with detergent” value (BsFtsZ [1])?
Answer: The value was “maintained”.

Question: What about the “Inhibition of BsFtsZ GTPase activity at increasing FtsZ concentrations” value (BsFtsZ [1]) of the same compound?
Answer: The value was “maintained”.

Question: Which “Inhibition of EcFtsZ GTPase activity” value (EcFtsZ) does the source give for O=C1CC(c2ccc(O)cc2)Oc2c(Cc3ccccc3O)c(O)c(Cc3ccccc3O)c(O)c21 (stereo not shown) [4′-hydroxydichamanetin] here?
Answer: Its value is “exhibited the published activity”.

Question: What about the “Inhibition of BsFtsZ GTPase activity” value (BsFtsZ [1]) of the same compound?
Answer: Its value is “exhibited the published activity”.

Question: What does the source list for CC(C)c1c(O)ccc2c1CC[C@H]1C(C)(C)CCC[C@]21C [totarol]?
Answer: Inhibition of EcFtsZ GTPase activity with detergent (EcFtsZ): vanished; Inhibition of EcFtsZ GTPase activity (EcFtsZ; absence of Triton X-100): reproduce the IC50; Inhibition of EcFtsZ GTPase activity at increasing FtsZ concentrations (EcFtsZ): decreased nearly to the point of having no effect; Inhibition of BsFtsZ GTPase activity with detergent (BsFtsZ [1]): vanished; Inhibition of BsFtsZ GTPase activity (BsFtsZ [1]): reproduce the IC50; Inhibition of BsFtsZ GTPase activity at increasing FtsZ concentrations (BsFtsZ [1]): decreased nearly to the point of having no effect; Dnm1 GTPase activity on addition of detergent (Dnm1; 0.01% Triton X-100): completely restored; Effect on Dnm1 GTPase activity (Dnm1; micromolar concentrations, no detergent): significant reduction

Question: For COc1nc2c(=O)[nH]c(N)nc2n1[C@@H]1O[C@H](COP(=O)(O)OP(=O)(O)OP(=O)(O)O)[C@@H](O)[C@H]1O [8-methoxy GTP], which “Concentration at which the GTPase activity of FtsZ is inhibited” value (FtsZ [4]) is on record?
Answer: The value was 15 µM.

Question: With O=C1C[C@@H](c2ccccc2)Oc2c(Cc3ccccc3O)c(O)c(Cc3ccccc3O)c(O)c21 [Dichamanetin] as the compound, how does the “Reported activity (FtsZ inhibition)” value (FtsZ [4]) read?
Answer: Its value is 12.5 µM.

Question: For COc1ccc2cc3[n+](cc2c1OC)CCc1cc2c(cc1-3)OCO2 [berberine], which “Inhibition of tubulin assembly” value (tubulin) is on record?
Answer: The value was “does not do so”.

Question: For NC(=O)c1c(F)ccc(OCc2nc3cc(Cl)cnc3s2)c1F [PC190723], which “Inhibition of BsFtsZ, enzyme-coupled assay” value (BsFtsZ [1]; concentrations up to 100 μM) is on record?
Answer: The value was “no inhibition”.

Question: And the “Inhibition of BsFtsZ, malachite green assay” value (BsFtsZ [5])?
Answer: The value was “no inhibition”.

Question: And the “Inhibition of SaFtsZ GTPase activity” value (SaFtsZ)?
Answer: The value was “no inhibition”.

Question: And the “Change of SaFtsZ GTPase activity” value (SaFtsZ; basal activity ~0.5 GTP/FtsZ/min)?
Answer: The value was “dose-dependent and reproducible increase in activity”.

Question: And the MIC (B. subtilis strain 168)?
Answer: The MIC was 1 µM (≈ 0.356 µg/mL).

Question: For Oc1ccc(Cl)cc1Cc1cc(Cl)cc(Cc2cc(Cl)ccc2O)c1O [zantrin Z1], which “Inhibition of EcFtsZ GTPase activity” value (EcFtsZ; absence of Triton X-100) is on record?
Answer: The value was “exhibited the published activity”.

Question: And the “Inhibition of BsFtsZ GTPase activity” value (BsFtsZ [1])?
Answer: Its value is “exhibited the published activity”.
